Measured values as given in paper PMC9399017 (European Journal of Drug Metabolism and Pharmacokinetics, 2022).
“And” between values parts separate entries of the source, which are not always exact repeats. Identical values can stand only once. Blank lines part the entries; values can stand above or below the molecule they belong to.

Tests used:
[1] = tested on: major CYP isoenzymes, including CYP3A4; settings: in vitro; cited from earlier work
CYP3A = settings: humans; cited from earlier work
[2] = Population pharmacokinetic; type: in vivo, human (patients with advanced cancers); settings: for Duration of constant (zero-order) release into depot, D1, capsule, Estimate (% RSE): hard gelatin capsule
Procedure, shortened: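 Patients took immediate-release capsules or film-coated tablets orally. Sampling was intensive in cycle 1 and sparse for up to 5 cycles. Lithium-heparin blood was processed to plasma within about 30 min, protein-precipitated, and measured by validated LC-MS/MS (2.00‒500 ng/mL; LLOQ 2.00 ng/mL). FOCE-I mixed-effects fits tested 1–3-compartment models with fixed allometric weight exponents and per-cycle interoccasion variability. Percentiles came from bootstrap.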

[3] = between-subject variability, NONMEM estimate
[4] = between-subject variability, bootstrap
[5] = final PopPK model, NONMEM estimate

SMILES: C[C@]12CC[C@@H]3c4ccc(O)cc4C[C@@H](CCCCCCCCC[S+]([O-])CCCC(F)(F)C(F)(F)F)[C@H]3[C@@H]1CC[C@@H]2O (stereo partly drawn) [Fulvestrant, fulvestrant]
Inhibition of major CYP isoenzymes [1]: did not significantly inhibit
Change in exposure to a CYP3A substrate (midazolam) (CYP3A): nor did it change the exposure

Dose proportionality (post hoc ETA versus dose) ([2]; 5 to 30 mg lucitanib, visual inspection): consistent with dose proportionality
Effect of co-administration of fulvestrant on lucitanib pharmacokinetics ([2]; 17 of 403 patients with concomitant fulvestrant): no effect
Residual error (proportional), Estimate (% RSE) ([2]; NONMEM estimate): 33.6% (2.30%)
CL/F BSV (log-proportional), Estimate (% RSE) [2, 3]: 47.8% (5.69%)
D1 BSV (log-proportional), Estimate (% RSE) [2, 3]: 60.1% (18.6%)
Vc/F BSV (log-proportional), Estimate (% RSE) [2, 3]: 58.6% (6.97%)
Vp/F BSV (log-proportional), Estimate (% RSE) [2, 3]: 76.7% (9.10%)
CL/F BSV (log-proportional), Bootstrap median (2.5th, 97.5th percentile) [2, 4]: 47.5% (42.8%, 53.2%)
D1 BSV (log-proportional), Bootstrap median (2.5th, 97.5th percentile) [2, 4]: 58.7% (41.3%, 75.8%)
Vc/F BSV (log-proportional), Bootstrap median (2.5th, 97.5th percentile) [2, 4]: 58.9% (51.3%, 67.5%)
Vp/F BSV (log-proportional), Bootstrap median (2.5th, 97.5th percentile) [2, 4]: 75.2% (60.0%, 88.8%)
Residual error (proportional), Bootstrap median (2.5th, 97.5th percentile) ([2]; bootstrap): 33.5% (32.0%, 34.8%)
Duration of constant release into depot for capsule, D1, Bootstrap median (2.5th, 97.5th percentile) ([2]; capsule, nonparametric bootstrap): 0.812 (0.629, 0.956) h
Effect of concomitant proton pump inhibitors on lucitanib absorption ([2]; concomitant PPI): no clinically significant effect
Ratio of F with concomitant PPI/without PPI, 95% CI ([2]; concomitant proton pump inhibitor, n = 152, not significant): 0.83–1.08
Reduction in F with concomitant PPI (estimated effect size) ([2]; concomitant proton pump inhibitor, not clinically significant): 6.5%
CL/F and Vc/F correlation, Estimate (% RSE) ([2]; correlation of random effects, NONMEM estimate): 0.596 (6.30%)
CL/F and Vc/F correlation, Bootstrap median (2.5th, 97.5th percentile) ([2]; correlation of random effects, bootstrap): 0.595 (0.469, 0.721)
Duration of zero-order release, D1, tablet ([2]; film-coated tablet, final PopPK model): 0.243 h
Apparent central volume, Vc/F, Estimate (% RSE) [2, 5]: 63.8 (5.08%) L/70 kg
Apparent distribution clearance, Q/F, Estimate (% RSE) [2, 5]: 6.23 (8.41%) L/h/70 kg
Apparent peripheral volume, Vp/F, Estimate (% RSE) [2, 5]: 69.1 (6.81%) L/70 kg
Effect of formulation on D1 (tablet to capsule ratio), Estimate (% RSE) [2, 5]: 0.299 (19.4%)
First-order absorption rate constant, Ka, Estimate (% RSE) [2, 5]: 4.86 1/h and 4.86 (12.6%) 1/h
Apparent clearance, CL/F, Estimate (% RSE) ([2]; final PopPK model, NONMEM estimate, oral 5-30 mg QD, 403 patients): 1.90 (2.75%) L/h/70 kg
Duration of constant (zero-order) release into depot, D1, capsule, Estimate (% RSE) ([2]; final PopPK model): 0.814 (22.2%) h
Duration of constant (zero-order) release into depot, D1, capsule, Estimate (% RSE) ([2]; final PopPK model, listed as Lucitanib): 0.814 h
half-life ([2]; human, plasma, oral): 8.58 min
Apparent central volume, Vc/F, Bootstrap median (2.5th, 97.5th percentile) ([2]; nonparametric bootstrap): 63.4 (57.3, 70.6) L/70 kg
Apparent distribution clearance, Q/F, Bootstrap median (2.5th, 97.5th percentile) ([2]; nonparametric bootstrap): 6.30 (5.29, 7.72) L/h/70 kg
Apparent peripheral volume, Vp/F, Bootstrap median (2.5th, 97.5th percentile) ([2]; nonparametric bootstrap): 68.9 (61.0, 79.1) L/70 kg
Effect of formulation on D1 (tablet to capsule ratio), Bootstrap median (2.5th, 97.5th percentile) ([2]; nonparametric bootstrap): 0.343 (0.178, 0.630)
First-order absorption rate constant, Ka, Bootstrap median (2.5th, 97.5th percentile) ([2]; nonparametric bootstrap): 4.77 (2.94, 8.21) 1/h
Apparent clearance, CL/F, Bootstrap median (2.5th, 97.5th percentile) ([2]; nonparametric bootstrap, 1000 replicates): 1.90 (1.80, 2.00) L/h/70 kg
D1 values, both immediate-release formulations ([2]; tablet and capsule): < 1 h
D1 shorter for tablets versus capsules ([2]; tablet vs capsule): 70%
SMILES: CNC(=O)c1cccc2cc(Oc3ccnc4cc(OCC5(N)CC5)c(OC)cc34)ccc12 [lucitanib]
Variance in Vc/F explained by body weight ([2]; present dataset): 11%
